Reference: PubChem BioAssay
Calls of active or inactive are those of the source.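 The calls were made as follows, unless noted: active = GFP response above 150% of the DMSO level; inconclusive = fewer than 70 events counted for a yeast strain; inactive = the rest.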

Key:
[1] = RPL19A-GFP modulators, yeast TOR pathway, confirmation, cell-based, S. cerevisiae, flow cytometry, cherry picks, mother/daughter gates (AID 2270;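 active = GFP response below 50% of the DMSO control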); conditions: S. cerevisiae RPL19A-GFP strain, 3 h, at 10 µM, stronger effect = lower value, 100 = same GFP as DMSO wells
[2] = LAP4-GFP expression modulators in yeast, confirmation, cell-based, cherry picks, flow cytometry, mother/daughter gates (AID 2271;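 active = GFP response above 150% of the DMSO control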;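 also: ratio of sample to DMSO plate mean so 100% equals DMSO level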); conditions: S. cerevisiae LAP4-GFP strain, 3 h, at 10 µM, stronger effect = higher value, 100 means same as DMSO control
Method in brief: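 System: Alexa 633-stained baker's yeast GFP-fusion strain / Medium: synthetic complete (SC) yeast growth medium / Doses: compound at 10 µM, single point / Times: 3 h treatment at 30 °C with rotation / Detection: HT flow cytometry, GFP fluorescence channel / Benchmarks: DMSO-only negative wells, rapamycin 400 ng/mL positive wells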

[3] = modulators of MEP2-GFP levels in yeast, confirmation, S. cerevisiae, flow cytometry GFP, cherry picks (AID 2272;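 active = GFP response above 150% of the DMSO control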;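 also: ratio of well signal to plate DMSO mean so 100% equals DMSO level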); conditions: S. cerevisiae MEP2-GFP strain, 3 h, at 10 µM, stronger effect = higher value
[4] = AGP1-GFP expression modulators, hit retest, confirmation, cell-based, flow cytometry, S. cerevisiae, cherry picks (AID 2273);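 also: median GFP channel fluorescence over the whole cell population gate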; conditions: S. cerevisiae AGP1-GFP strain, 3 h, at 10 µM
[5] = modulators of CIT2-GFP expression in yeast, confirmation, S. cerevisiae, GFP fusion, cherry picks, mother/daughter gates (AID 2274); conditions: S. cerevisiae CIT2-GFP strain, flow cytometry, 3 h, at 10 µM, stronger effect = higher value
[6] = measured here: daughter cell gate
[7] = measured here: mother cell gate
[8] = measured here: daughter cell gate response
[9] = measured here: mother cell gate response

Structure (SMILES)	GFP response vs DMSO [1]	GFP response vs DMSO [1, 6] [%]	GFP response vs DMSO [1, 7] [%]	GFP response relative to DMSO [2]	GFP response relative to DMSO [2, 8] [%]	GFP response relative to DMSO [2, 9] [%]	GFP response vs DMSO [3]	GFP response, % of DMSO [4]	GFP response, % of DMSO [5]	GFP response, % of DMSO [5, 6] [%]	GFP response, % of DMSO [5, 7] [%]
O=C(OCC(=O)N1CCN(C(=O)c2ccco2)CC1)c1cc(-c2cccc(Br)c2)nc2ccccc12	80.3% (inactive)	75.5	76.9	139% (inactive)	117	144	125% (inactive)	127% (inactive)	128% (inactive)	114	125
CCOc1ccc(N2C(=O)CC(Sc3nccc(C)n3)C2=O)cc1 (stereo unspecified)	97.3% (inactive)	99.3	97.3	97.7% (inactive)	97.5	97.4	103% (inactive)	102% (inactive)	100% (inactive)	97.6	102
CCNC(=O)c1c(O)c2cccc3c2n(c1=O)CC3	103% (inactive)	101	103	103% (inactive)	101	105	94.7% (inactive)	99% (inactive)	98.8% (inactive)	101	98.1
O=[N+]([O-])c1cc(O)c2ncccc2c1	99.1% (inactive)	94.2	97.5	205% (active)	200	204	114% (inactive)	94.3% (inactive)	122% (inactive)	112	131
COC(=O)Cn1cc(/C=C/[N+](=O)[O-])c2ccccc21	101% (inactive)	103	100	145% (inactive)	146	145	101% (inactive)	103% (inactive)	106% (inactive)	108	103
COc1cccc2c1Oc1ncccc1N(C(=O)CCC(=O)NCc1ccccc1)C2	99.2% (inactive)	98.1	101	97% (inactive)	95.9	97.3	103% (inactive)	102% (inactive)	98.8% (inactive)	99.2	98.1
CCCc1ccc(C(=O)N2CCN(c3ccccc3OCC)CC2)cc1	99.1% (inactive)	98.8	99.2	95.3% (inactive)	93.6	93.6	97.5% (inactive)	96.9% (inactive)	96.4% (inactive)	96.4	94.5
Cc1ccc(N2C(=O)C3C4C=CC(CNC(=S)N5CCN(c6ccccn6)CC5)(O4)C3C2=O)cc1 (stereo unspecified)	98.7% (inactive)	99.6	98.6	113% (inactive)	109	111	106% (inactive)	105% (inactive)	99.3% (inactive)	100	96.8
COc1ccccc1N1C(=O)CC(Sc2ncccc2C(=O)O)C1=O (stereo unspecified)	100% (inactive)	98.4	100	95% (inactive)	95.6	97.2	100% (inactive)	99.2% (inactive)	100% (inactive)	99.7	99.8
Clc1ccc(N=c2ssnc2Cl)cc1	97.8% (inactive)	99.2	92.9	154% (active)	139	161	107% (inactive)	97.4% (inactive)	104% (inactive)	105	99.8
COc1cc(C2CC(c3cccnc3)=NN2c2ccc(F)cc2)cc(OC)c1OC (stereo unspecified)	98.2% (inactive)	98.4	95.2	95.3% (inactive)	94.4	95.4	101% (inactive)	102% (inactive)	98.6% (inactive)	97.6	96
Cc1cccc(NC(c2ccc(C)s2)c2ccc3ccc(C)nc3c2O)n1 (stereo unspecified)	108% (inactive)	120	98.6	140% (inactive)	141	134	114% (inactive)	94.9% (inactive)	109% (inactive)	121	94.4
CCN=C(NCC)SC1CC(=O)N(c2cccc(OCC)c2)C1=O (stereo unspecified)	99.2% (inactive)	97.1	98.4	101% (inactive)	99.2	98.3	100% (inactive)	101% (inactive)	103% (inactive)	103	102
O=C(N/N=C/c1ccc(OCCCF)cc1)c1cc(OCC(F)(F)F)ccc1OCC(F)(F)F	98% (inactive)	100	98.2	97.4% (inactive)	98.7	101	102% (inactive)	97.2% (inactive)	95.2% (inactive)	94.8	97.7
Cc1ccccc1NC(=O)c1ccccc1	96.6% (inactive)	98.1	96.9	95.4% (inactive)	97.6	94	107% (inactive)	96.4% (inactive)	98.3% (inactive)	99.1	97.3
COc1cc(OC)cc(C(=O)N2CCN(c3ccccc3F)CC2)c1	98.6% (inactive)	97.3	99.1	97.4% (inactive)	98.7	98.3	100% (inactive)	98.3% (inactive)	99.1% (inactive)	99.7	98.7
CS(=O)(=O)N1N=C(c2ccc3nccnc3c2)CC1c1ccccc1 (stereo unspecified)	99.8% (inactive)	102	98.2	100% (inactive)	102	99.5	101% (inactive)	98.4% (inactive)	103% (inactive)	103	102
C/C(=N\NC(=O)c1cc2ccccc2cc1O)c1ccccn1	106% (inactive)	103	98.1	234% (active)	147	231	126% (inactive)	109% (inactive)	132% (inactive)	113	120
Cc1ccc(N2C(=O)c3ccccc3NC2c2ccccc2O)cc1 (stereo unspecified)	97.2% (inactive)	98.1	98.4	97.9% (inactive)	96	96.1	109% (inactive)	96.6% (inactive)	103% (inactive)	105	103
S=c1[nH]nc(NCCCN2CCOCC2)s1	96% (inactive)	97.1	95.1	101% (inactive)	101	102	103% (inactive)	106% (inactive)	102% (inactive)	100	103
O=C(Nc1ccccc1)c1ccccc1O	96.7% (inactive)	97.3	95.6	114% (inactive)	107	114	99.3% (inactive)	97.3% (inactive)	93.1% (inactive)	95.8	92.6
CCOC(=O)c1ccc(N=Cc2nc(-c3ccccc3)oc2OC(C)=O)cc1	104% (inactive)	105	101	154% (active)	138	170	96.8% (inactive)	92.2% (inactive)	93% (inactive)	93.8	89.5
CCN(C(=O)c1ccccc1Cl)c1ccccc1	98.5% (inactive)	99	98	107% (inactive)	104	110	99.3% (inactive)	98.8% (inactive)	100% (inactive)	101	100
O=C(N/N=C/c1c(Cl)cccc1Cl)c1cccc(F)c1	95.6% (inactive)	95.3	94	92.9% (inactive)	94.4	93.4	103% (inactive)	97.5% (inactive)	97.2% (inactive)	99.3	97.1
CCOC(=O)CNc1c(-c2ccc(OC)cc2)nc2ccc(Cl)cn12	100% (inactive)	98.4	101	99.8% (inactive)	98.7	102	97.8% (inactive)	99.2% (inactive)	95.2% (inactive)	93.2	93.4
CN(C)c1ccc(N=Cc2nc(-c3ccccc3)oc2OC(=O)c2ccccc2)cc1	98.6% (inactive)	100	98.5	105% (inactive)	103	105	115% (inactive)	111% (inactive)	107% (inactive)	103	107
